Results: paper PMC8943622 (Journal of Cerebral Blood Flow & Metabolism, 2021)
Several values for one entry are separate records, joined by “and”; a condition that tells them apart may be missing. Equal values may be shown once. Read-outs that look alike come from different tables or passages of the source.

Key:
MAGL [1] = test: [18F]T-401 PET after JW642 pretreatment; type: in vivo, rhesus monkey (Macaca mulatta)
MAGL [2] = type: in vivo, rhesus monkey (Macaca mulatta); details: baseline; for VT mean: mean of three monkeys; for VT: M187
[3] = Radiometabolite analysis of [18F]T-401 in arterial plasma; type: in vivo, rhesus monkey; details: 30 min after injection; baseline and JW642 blockade
How it was run: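 Anaesthetised monkeys had 24 serial saphenous-artery samples taken over the 120 min scan. Plasma was separated at 15000 × g, 3 min, 4 °C. Samples from 2, 5, 10, 30, 60, 90 and 120 min went to HPLC (Atlantis T3, acetonitrile/H2O 40/60, 1.0 mL/min, 254 nm). Decay-corrected parent-to-total radioactivity came from peak areas. Blockade used i.v. test compound 0.01–0.3 mg/kg, 5 min before the radioligand, in one monkey.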

MAGL [4] = molecular target: T1, MAGL (Macaca mulatta, UniProt H9ESL3); test: In vivo Scatchard plot analysis of baseline [18F]T-401 PET data; design: species or system rhesus monkey
T1 sequence (H9ESL3 1-303): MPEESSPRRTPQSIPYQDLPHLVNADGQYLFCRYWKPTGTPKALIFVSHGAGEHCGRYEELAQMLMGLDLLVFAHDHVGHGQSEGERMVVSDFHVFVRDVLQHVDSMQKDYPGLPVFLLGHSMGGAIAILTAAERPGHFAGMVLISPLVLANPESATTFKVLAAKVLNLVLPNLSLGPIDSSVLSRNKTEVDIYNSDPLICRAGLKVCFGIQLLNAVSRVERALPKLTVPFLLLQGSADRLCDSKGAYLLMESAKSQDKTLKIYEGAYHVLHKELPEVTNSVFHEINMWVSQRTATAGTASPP
How it was run: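 Three male rhesus monkeys (5–7 kg) were given ketamine 10 mg/kg i.m., then intubated and kept on 1–2% isoflurane, with a heating pad. After a 68Ge–68Ga transmission scan, a 120 min 3D list-mode emission scan began at i.v. radioligand injection (356 ± 50 MBq, 343 ± 68 GBq/μmol). Baseline data were analysed by Scatchard plot to give KD and Bmax in representative ROIs.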

| EC50, plasma JW642 concentration inducing 50% occupancy of MAGL (MAGL [1]; Hill's plot of occupancy versus plasma concentration, monkey M187) | MAGL occupancy (MAGL [1]; JW642 0.01 mg/kg i.v., Lassen's plot) [%] | MAGL occupancy (MAGL [1]; JW642 0.3 mg/kg i.v., Lassen's plot, 0.3 mg/kg) | VT mean (MAGL [2]; CB) [mL/cm^3] | VT mean (MAGL [2]; FCX) [mL/cm^3] | VT mean (MAGL [2]; HIP) [mL/cm^3] | VT (MAGL [2]; OCC) [mL/cm^3] | VT mean (MAGL [2]; OCC) [mL/cm^3] | VT mean (MAGL [2]; Pons) [mL/cm^3] | VT (MAGL [2]; STR) [mL/cm^3] | VT mean (MAGL [2]; STR) [mL/cm^3] | VT mean (MAGL [2]; THA) [mL/cm^3] | time of peak brain uptake after injection (MAGL [2]; monkey brain) [min] | mean VT, upper end of range (MAGL [2]; printed as striatum) [mL/cm^3] | non-displaceable distribution volume (VND) (MAGL [1]; Lassen's plot, averaged x-intercept of regression lines, monkey brain) [mL/cm^3] | VND as portion of VT (MAGL [1]; pons) [%] | parent fraction in arterial plasma [3] | Kd (MAGL [4]; FCX) [nM] | Kd (MAGL [4]; HIP) [nM] | SMILES |
| --- | --- | --- | --- | --- | --- | --- | --- | --- | --- | --- | --- | --- | --- | --- | --- | --- | --- | --- | --- |
| 0.126 µg/mL and 0.1261 µg/mL | 20 | 94% and 93% |  |  |  |  |  |  |  |  |  |  |  |  |  |  |  |  | O=C(OC(C(F)(F)F)C(F)(F)F)N1CCN(Cc2cccc(Oc3ccccc3)c2)CC1 [JW642] |
|  |  |  | 7.17 | 11.7 | 5.95 | 11.89 | 9.96 | 4.73 | 12.51 | 9.05 | 6.36 | 5 to 15 | 11.7 | 0.69 | 14.6 | approximately 30% | 4.18 | 1.09 | Cc1ccnc([18F])c1-c1cccc(N2C[C@H](N3CCN(C(=O)c4nccs4)CC3)CC2=O)c1 [[^18F]T-401, (4R)-1-{3-[2-[^18F]fluoro-4-methylpyridin-3-yl]phenyl}-4-[4-(1,3-thiazol-2-ylcarbonyl)piperazin-1-yl]pyrrolidin-2-one] |
